This note sets out measurements from ChEMBL document CHEMBL1154342, “Scaffold-based design and synthesis of potent N-type calcium channel blockers” (Bioorg Med Chem Lett, 2009).

pIC50: −log10 of the molar value. Activity calls are given as the source filed them. The calls are words filed in the database; no cut-off is given here.

The target in data set [1] is Voltage-dependent L-type calcium channel subunit beta-1/alpha-1B/alpha-2/delta-1 (Rattus norvegicus, UniProt Q02294). Put plainly: Blocking of rat N-type calcium channel alpha-1B/alpha-2-delta-1/beta-1b activity expressed in HEK293 cells assessed as whole cell current by whole cell patch clamp assay. The data set is classed as cell-based. In short, it runs like this: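 HEK293 cells transiently transfected with rat channel subunits, recorded 24–72 h post-transfection. Whole-cell patch clamp with barium as charge carrier; currents elicited from a holding potential of −100 mV to the peak of the current–voltage relation. Each compound tested on 3–5 cells; IC50 estimated.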
Chain of Voltage-dependent L-type calcium channel subunit beta-1/alpha-1B/alpha-2/delta-1 (Q02294 whole entry): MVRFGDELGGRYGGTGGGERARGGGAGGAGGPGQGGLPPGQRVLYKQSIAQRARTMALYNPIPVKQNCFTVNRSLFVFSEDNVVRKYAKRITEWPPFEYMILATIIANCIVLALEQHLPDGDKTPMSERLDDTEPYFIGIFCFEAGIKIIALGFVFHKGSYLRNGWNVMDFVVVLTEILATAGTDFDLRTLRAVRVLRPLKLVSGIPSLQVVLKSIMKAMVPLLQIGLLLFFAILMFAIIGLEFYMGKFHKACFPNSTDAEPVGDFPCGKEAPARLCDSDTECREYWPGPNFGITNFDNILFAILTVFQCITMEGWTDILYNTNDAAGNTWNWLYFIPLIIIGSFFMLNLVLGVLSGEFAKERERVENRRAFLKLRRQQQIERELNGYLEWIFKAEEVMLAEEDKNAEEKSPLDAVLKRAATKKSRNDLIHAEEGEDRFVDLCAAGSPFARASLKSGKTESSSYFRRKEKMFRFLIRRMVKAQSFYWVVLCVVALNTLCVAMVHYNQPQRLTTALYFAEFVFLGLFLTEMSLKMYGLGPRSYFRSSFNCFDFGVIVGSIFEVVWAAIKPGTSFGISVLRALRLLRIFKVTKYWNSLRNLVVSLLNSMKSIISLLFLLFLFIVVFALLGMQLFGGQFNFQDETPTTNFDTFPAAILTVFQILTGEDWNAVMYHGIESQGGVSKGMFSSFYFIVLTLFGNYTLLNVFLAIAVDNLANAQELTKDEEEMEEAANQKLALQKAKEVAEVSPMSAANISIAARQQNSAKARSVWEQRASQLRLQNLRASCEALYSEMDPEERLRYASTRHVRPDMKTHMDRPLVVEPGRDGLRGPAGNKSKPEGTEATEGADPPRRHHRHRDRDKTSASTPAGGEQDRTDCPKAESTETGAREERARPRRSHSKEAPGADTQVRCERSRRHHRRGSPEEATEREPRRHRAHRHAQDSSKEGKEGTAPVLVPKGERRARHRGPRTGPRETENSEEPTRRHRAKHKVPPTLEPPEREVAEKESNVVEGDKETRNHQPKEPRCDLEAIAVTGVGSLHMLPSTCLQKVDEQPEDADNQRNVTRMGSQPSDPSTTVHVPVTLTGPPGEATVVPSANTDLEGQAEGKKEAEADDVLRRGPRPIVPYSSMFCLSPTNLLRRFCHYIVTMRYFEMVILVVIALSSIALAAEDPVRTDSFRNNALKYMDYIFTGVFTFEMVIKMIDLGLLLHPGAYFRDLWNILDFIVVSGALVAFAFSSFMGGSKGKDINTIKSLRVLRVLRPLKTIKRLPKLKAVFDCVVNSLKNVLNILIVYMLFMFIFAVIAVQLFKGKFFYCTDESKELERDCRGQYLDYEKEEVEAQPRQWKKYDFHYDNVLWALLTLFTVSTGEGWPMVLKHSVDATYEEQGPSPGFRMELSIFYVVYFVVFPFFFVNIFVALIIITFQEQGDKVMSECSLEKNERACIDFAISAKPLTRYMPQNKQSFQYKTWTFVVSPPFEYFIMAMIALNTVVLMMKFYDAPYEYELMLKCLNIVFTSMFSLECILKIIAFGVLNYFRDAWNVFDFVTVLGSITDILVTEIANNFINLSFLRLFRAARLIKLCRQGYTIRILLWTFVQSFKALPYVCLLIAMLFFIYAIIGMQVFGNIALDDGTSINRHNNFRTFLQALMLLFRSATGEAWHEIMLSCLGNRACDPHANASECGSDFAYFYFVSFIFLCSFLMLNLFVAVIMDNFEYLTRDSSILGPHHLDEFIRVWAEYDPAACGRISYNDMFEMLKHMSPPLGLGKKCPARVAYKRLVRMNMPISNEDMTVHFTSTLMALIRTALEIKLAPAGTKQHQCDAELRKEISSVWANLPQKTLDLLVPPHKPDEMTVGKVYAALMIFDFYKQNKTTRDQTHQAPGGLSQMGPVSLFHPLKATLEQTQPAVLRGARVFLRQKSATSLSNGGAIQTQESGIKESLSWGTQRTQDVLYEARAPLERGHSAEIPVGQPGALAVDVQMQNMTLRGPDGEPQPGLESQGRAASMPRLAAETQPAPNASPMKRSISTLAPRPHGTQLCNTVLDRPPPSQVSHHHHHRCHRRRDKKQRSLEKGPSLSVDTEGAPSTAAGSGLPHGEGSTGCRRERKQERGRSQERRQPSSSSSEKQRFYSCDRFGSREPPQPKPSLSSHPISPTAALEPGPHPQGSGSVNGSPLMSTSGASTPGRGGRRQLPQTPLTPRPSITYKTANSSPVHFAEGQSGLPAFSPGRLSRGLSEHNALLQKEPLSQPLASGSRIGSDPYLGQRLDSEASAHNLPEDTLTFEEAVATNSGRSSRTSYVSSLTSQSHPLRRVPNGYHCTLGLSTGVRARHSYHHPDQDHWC
Chain of Voltage-dependent L-type calcium channel subunit beta-1/alpha-1B/alpha-2/delta-1 (P54283 whole entry partner): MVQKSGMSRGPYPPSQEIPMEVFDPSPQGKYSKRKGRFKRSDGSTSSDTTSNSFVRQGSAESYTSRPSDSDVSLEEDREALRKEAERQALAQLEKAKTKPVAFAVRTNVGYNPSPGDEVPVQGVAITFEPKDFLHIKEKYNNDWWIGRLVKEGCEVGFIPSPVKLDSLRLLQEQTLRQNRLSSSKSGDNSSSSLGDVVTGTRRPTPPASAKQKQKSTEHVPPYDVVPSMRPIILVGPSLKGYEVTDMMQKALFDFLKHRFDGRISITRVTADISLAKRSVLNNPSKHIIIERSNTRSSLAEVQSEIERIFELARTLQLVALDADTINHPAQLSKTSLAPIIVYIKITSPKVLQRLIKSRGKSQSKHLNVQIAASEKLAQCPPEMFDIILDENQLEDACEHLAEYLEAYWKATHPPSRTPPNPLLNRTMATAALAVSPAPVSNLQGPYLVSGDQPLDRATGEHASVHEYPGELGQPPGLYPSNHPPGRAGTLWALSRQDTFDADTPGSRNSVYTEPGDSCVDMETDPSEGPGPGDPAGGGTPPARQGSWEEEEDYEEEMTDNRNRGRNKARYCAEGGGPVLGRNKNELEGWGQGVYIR
Chain of Voltage-dependent L-type calcium channel subunit beta-1/alpha-1B/alpha-2/delta-1 (P54290 25-944 partner limits assumed): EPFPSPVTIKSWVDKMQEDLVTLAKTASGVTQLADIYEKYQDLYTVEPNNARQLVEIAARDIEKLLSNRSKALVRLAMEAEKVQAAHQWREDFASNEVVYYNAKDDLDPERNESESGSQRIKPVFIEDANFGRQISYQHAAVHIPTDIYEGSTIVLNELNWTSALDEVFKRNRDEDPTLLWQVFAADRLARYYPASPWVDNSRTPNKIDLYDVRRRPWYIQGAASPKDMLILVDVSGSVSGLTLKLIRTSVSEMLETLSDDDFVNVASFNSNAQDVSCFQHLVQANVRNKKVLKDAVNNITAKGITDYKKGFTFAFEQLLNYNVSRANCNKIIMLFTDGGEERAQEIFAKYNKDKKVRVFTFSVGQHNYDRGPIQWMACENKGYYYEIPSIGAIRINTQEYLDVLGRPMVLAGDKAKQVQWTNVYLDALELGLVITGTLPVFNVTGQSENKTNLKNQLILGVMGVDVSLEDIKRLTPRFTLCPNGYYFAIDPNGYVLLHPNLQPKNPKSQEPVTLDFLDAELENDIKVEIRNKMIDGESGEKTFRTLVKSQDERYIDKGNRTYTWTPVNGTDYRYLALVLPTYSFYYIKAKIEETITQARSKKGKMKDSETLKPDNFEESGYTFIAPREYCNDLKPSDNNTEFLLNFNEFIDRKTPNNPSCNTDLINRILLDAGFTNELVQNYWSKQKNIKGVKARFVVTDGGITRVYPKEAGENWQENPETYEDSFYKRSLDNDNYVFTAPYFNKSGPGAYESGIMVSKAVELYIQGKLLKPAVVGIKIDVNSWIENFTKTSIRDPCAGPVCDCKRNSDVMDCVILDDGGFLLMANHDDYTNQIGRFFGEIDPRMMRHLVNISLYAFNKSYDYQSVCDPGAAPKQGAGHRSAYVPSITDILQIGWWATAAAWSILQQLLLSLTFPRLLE
Chain of Voltage-dependent L-type calcium channel subunit beta-1/alpha-1B/alpha-2/delta-1 (P54290 945-1091 partner limits assumed): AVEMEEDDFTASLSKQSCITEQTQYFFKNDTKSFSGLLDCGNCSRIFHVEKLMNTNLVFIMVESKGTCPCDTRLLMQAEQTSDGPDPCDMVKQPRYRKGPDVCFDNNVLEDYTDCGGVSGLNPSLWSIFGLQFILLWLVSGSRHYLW
Background: In patch-clamp work, channel activity is measured electrically.

Data set [2] is described as follows: Blocking of rat Voltage-dependent L-type calcium channel alpha1c/alpha2delta-1/beta1b activity expressed in HEK293 cells assessed as whole cell current by whole cell patch clamp assay. It is filed as cell-based. In short, it runs like this: (§1)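 HEK293 cells transiently transfected with rat channel subunits and recorded 24–72 h later. Whole-cell patch clamp used barium as the charge carrier. Currents were elicited from a holding potential of −100 mV to the peak of each channel's current–voltage relation. Each compound was tested on 3–5 cells per subtype.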

For data set [3], the species on record is Rattus norvegicus. The data set is described as follows: Selectivity ratio of IC50 for rat Voltage-dependent L-type calcium channel to IC50 for rat N-type calcium channel. In short, it runs like this:
as §1

Data set [4] has as its target hERG (KCNH2) (Homo sapiens, UniProt Q12809). The data set is described as follows: Inhibition of human ERG current at 1 uM. An outline of the steps: (§2)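 Whole-cell patch clamp of HEK cells stably expressing hERG, measuring peak tail currents. A single 1 µM application was used for the screen. The concentration–response used 0.1, 1, 3 and 10 µM against a 0.1% DMSO control, with n = 4 per concentration.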

Data set [5] in a line: AUC (0 to 8 hrs) in rat at 10 mg/kg, po. The settings on record: plasma.
The nature of data set [6]: AUC (0 to 8 hrs) in rat at 2 mg/kg, iv. It is filed as ADME, organism-based. The settings on record: plasma. Also noted: time < 8 hr, dose 2 mg/kg, route intravenous. In short, it runs like this:
(§3)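 Rats given a single dose by vein (2 mg/kg) or by mouth (10 mg/kg). Plasma sampled, with AUC taken to 8 h and extrapolated to infinity. Cmax is the highest observed concentration, and Tmax is the time to it. Half-life, apparent volume of distribution, plasma clearance and oral bioavailability were also derived. Values are given as mean with standard error.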

Data set [7] in a line: Half life in rat at 2 mg/kg, iv. It is filed as ADME, organism-based. Also noted: dose 2 mg/kg, route intravenous. The following applies: in vivo. In short, it runs like this:
as §3

Data set [8] can be described thus: Cmax in rat at 2 mg/kg, iv. The data set is classed as ADME, organism-based. Also noted: dose 2 mg/kg, route intravenous. The following applies: in vivo. An outline of the steps:
as §3

Data set [9] can be described thus: AUC (0 to infinity) in rat at 2 mg/kg, iv. The settings on record: plasma. It is filed as ADME, organism-based. Also noted: time infinity, dose 2 mg/kg, route intravenous. In short, it runs like this: as §3
A short description of data set [10]: Cmax in rat at 10 mg/kg, po. The following applies: in vivo.
The subject of data set [11] is Rattus norvegicus. The data set is described as follows: Analgesic activity against phse 2A portion of rat formalin-induced inflammatory pain model assessed as flinches at 25 mg/kg, ip. It is filed as functional, organism-based. Also noted: dose 25 mg/kg. An outline of the steps:
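Rat formalin inflammatory pain model with the phase IIA portion scored. Compounds were given intraperitoneally at 25 mg/kg, using 24–26 animals per group.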

The nature of data set [12]: Displacement of radioligand from voltage-gated sodium channel at 10 uM.
Data set [13] is described as follows: Displacement of radioligand from Voltage-dependent L-type calcium channel at 10 uM.
Data set [14] in a line: Volume of distribution at steady state in rat at 2 mg/kg, iv. The data set is classed as ADME, organism-based. Also noted: dose 2 mg/kg, route intravenous. The settings on record: in vivo, read-out: Vdss. In short, it runs like this: as §3
Data set [15] has as its target Voltage-gated inwardly rectifying potassium channel KCNH2 (Homo sapiens, UniProt Q12809). The data set is described as follows: Inhibition of human ERG current. In short, it runs like this:
as §2

Data set [16] has as its system Rattus norvegicus. Put plainly: Apparent oral clearance in rat at 10 mg/kg, po. The settings on record: in vivo.
For data set [17], the target named is Mu-type opioid receptor (Homo sapiens) (UniProt P35372). Put plainly: Displacement of radioligand from mu opioid receptor at 10 uM.
Chain of Mu-type opioid receptor (Homo sapiens) (P35372 whole entry): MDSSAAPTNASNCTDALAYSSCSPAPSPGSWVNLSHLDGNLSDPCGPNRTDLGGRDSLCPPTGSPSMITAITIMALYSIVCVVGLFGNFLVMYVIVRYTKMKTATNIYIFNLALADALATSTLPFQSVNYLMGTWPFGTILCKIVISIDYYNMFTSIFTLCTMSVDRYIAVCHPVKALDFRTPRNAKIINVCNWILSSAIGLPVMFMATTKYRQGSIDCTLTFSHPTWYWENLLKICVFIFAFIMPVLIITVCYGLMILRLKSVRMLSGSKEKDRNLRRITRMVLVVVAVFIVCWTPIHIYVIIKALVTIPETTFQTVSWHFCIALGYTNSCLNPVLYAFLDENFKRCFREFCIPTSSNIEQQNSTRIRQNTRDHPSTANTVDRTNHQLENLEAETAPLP
Data set [18] in a line: AUC (0 to infinity) in rat at 10 mg/kg, po. The following applies: plasma.
Data set [19] has as its target Cannabinoid receptor 1 (Homo sapiens) (UniProt P21554). The data set is described as follows: Displacement of radioligand from cannabinoid CB1 receptor at 10 uM.
Data set [20] is described as follows: Oral bioavailability in rat at 10 mg/kg, po. The settings on record: in vivo.
The nature of data set [21]: Half life in rat at 10 mg/kg, po. The following applies: in vivo.

Chain of Cannabinoid receptor 1 (Homo sapiens) (P21554 whole entry): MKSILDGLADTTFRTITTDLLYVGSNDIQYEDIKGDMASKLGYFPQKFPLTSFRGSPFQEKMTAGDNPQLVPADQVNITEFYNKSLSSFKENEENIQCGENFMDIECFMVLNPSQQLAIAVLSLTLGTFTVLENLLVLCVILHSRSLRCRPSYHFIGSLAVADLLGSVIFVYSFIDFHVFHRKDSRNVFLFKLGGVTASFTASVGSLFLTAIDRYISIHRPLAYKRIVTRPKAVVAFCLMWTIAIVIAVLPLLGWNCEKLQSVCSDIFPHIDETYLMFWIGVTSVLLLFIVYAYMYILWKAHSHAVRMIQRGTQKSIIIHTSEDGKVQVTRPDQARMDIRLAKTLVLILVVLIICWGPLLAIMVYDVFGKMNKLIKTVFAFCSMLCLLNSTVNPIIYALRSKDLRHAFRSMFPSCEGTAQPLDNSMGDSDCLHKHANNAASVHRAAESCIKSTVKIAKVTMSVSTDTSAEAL

One may read the pIC50 as the IC50 on a negative log10 scale, so that one unit is a factor of ten. With `COc1cc(C(=O)N2CCN(C(=O)CCCCC(c3ccc(F)cc3)c3ccc(F)cc3)CC2)cc(OC)c1OC`, in [1], the pIC50 was 6.27.

As to `O=C(CCCC(c1ccccc1)c1ccccc1)N1CCN(C(c2ccccc2)c2ccccc2)CC1`, the pIC50 in data set [1] is less than 4.30.

On to `O=C(CCCCC(c1ccccc1)c1ccccc1)N1CCN(C/C=C/c2ccccc2)CC1` (stereo in doubt; 5c) [listing 1 of 2 here], for which the negative logarithm of the IC50 (pIC50) in [2] (hek293) is 6.48; in [1] it was 6.92.

As for `O=C(CCCCC(c1ccccc1)c1ccccc1)N1CCN(C/C=C/c2ccccc2)CC1` (stereo in doubt; 5a) [listing 1 of 2 here], the pIC50 is 6.41 in data set [2] (HEK293) and 7.30 in data set [1].

Turning to `COc1ccc(CN2CCN(C(c3ccc(F)cc3)c3ccc(F)cc3)CC2)c(OC)c1OC` [LOMERIZINE], the pIC50 in data set [2] (HEK293) is 6.82. Further, in [3], the Ratio IC50 is 1.7.

In the case of `COc1ccc(/C=C/CN2CCN(C(=O)CCCCC(c3ccccc3)c3ccccc3)CC2)cc1`, the pIC50 in data set [1] was 6.72.

As to `O=C(NC(c1ccccc1)c1ccccc1)N1CCN(C(c2ccccc2)c2ccccc2)CC1`, the pIC50 in [2] (HEK293) is 5.74. Also, the Ratio IC50 in [3] amounted to 12.

With `O=C(C(c1ccccc1)c1ccccc1)N1CCN(C(c2ccccc2)c2ccccc2)CC1`, the pIC50 in data set [1] is less than 4.30.

For `c1ccc(C(CCCCN2CCN(C(c3ccccc3)c3ccccc3)CC2)c2ccccc2)cc1`, the pIC50 in [1] is 4.70.

As usually defined, the inhibition is the percentage by which the read-out fell short of the control. A low value points to a response near the control. In general, AUC(0-t) refers to the area under the concentration-time curve up to a stated or last time point. By half-life is commonly meant how long it takes for the measured level to halve. In general, Cmax refers to the maximum level reached in the sampled fluid or tissue. Broadly, the AUC(0-inf) is total exposure, with the tail of the curve extrapolated. A higher AUC(0-inf) goes with more exposure. By IC50 is commonly meant the concentration needed to halve the response being measured. Low values mean greater potency, high ones weaker potency. A word on the CL/F: it is clearance divided by bioavailability, as obtained after extravascular dosing. For orientation: bioavailability means the share of a dose that reaches the circulation, judged against a reference dose that is usually intravenous. A low value points to little systemic uptake. `O=C(CC(c1ccccc1)c1ccccc1)N1CCN(C(c2ccccc2)c2ccccc2)CC1` [Z160] had an inhibition at 1 µM in data set [4] of 24.8%. The AUC(0-t) at 8 h in [5] worked out at 999 ng·h/mL; in data set [6] it was 715 ng·h/mL. Further, the pIC50 in data set [2] (HEK293) was 4.91; in data set [1], 6.96. The results for the half-life in data set [7] and in data set [21] were 3.3 h and 2.1 h, respectively. Further, the Cmax worked out at 771 ng/mL in data set [8] and 235 ng/mL in data set [10]. For the same compound, the AUC(0-inf) in data set [9] came to 761 ng·h/mL; in [18], 1140 ng·h/mL. The outcome in data set [11], in [12], in data set [13], in data set [17] and in data set [19] was Active. Also, the Vd in data set [14] came to 5.79 L/kg. The IC50 in data set [15] was 7400 nM. The CL/F in data set [16] was found to be 164 mL/min/kg. In data set [20], this compound came in with a bioavailability of 30%. In data set [3], the Ratio IC50 stood at 111.

With `c1ccc(C(CCCN2CCN(C(c3ccccc3)c3ccccc3)CC2)c2ccccc2)cc1`, in [1], the pIC50 was 5.22.

On to `O=C(/C=C/c1cccc2c1OCO2)N1CCN(C(=O)CCCCC(c2ccccc2)c2ccccc2)CC1`, for which the pIC50 is 6.13 in data set [2] (HEK293) and 6.89 in data set [1]. Also, the Ratio IC50 in [3] came to 5.7.

With `Nc1ccc(/C=C/C(=O)N2CCN(C(=O)CCCCC(c3ccccc3)c3ccccc3)CC2)cc1`, the values for the pIC50 in data set [2] (HEK293) and in data set [1] were 6.08 and 6.82, respectively. Also, in [3], the Ratio IC50 came to 5.5.

For `O=C(CCCCC(c1ccc(F)cc1)c1ccc(F)cc1)N1CCN(C/C=C/c2ccccc2)CC1`, the results for the pIC50 in data set [2] (HEK293) and in data set [1] were 6.92 and 7.05, respectively. Further, the Ratio IC50 in data set [3] stood at 1.3.

`c1ccc(C(CCCCCN2CCN(C(c3ccccc3)c3ccccc3)CC2)c2ccccc2)cc1`: the pIC50 in data set [1] was 4.30.

`O=C(CCCCC(c1ccccc1)c1ccccc1)N1CCN(C/C=C/c2ccccc2)CC1` (stereo in doubt; 5a) [listing 2 of 2 here]: the Ratio IC50 in data set [3] amounted to 8.

For `O=C(CCCCC(c1ccccc1)c1ccccc1)N1CCN(C/C=C/c2ccccc2)CC1` (stereo in doubt; 5c) [listing 2 of 2 here], in data set [3], the Ratio IC50 turned out to be 2.8.

In the case of `COc1cc(CN2CCN(C(=O)CCCCC(c3ccc(F)cc3)c3ccc(F)cc3)CC2)cc(OC)c1OC`, the pIC50 in data set [1] is 6.72.

For the compound `O=C(CCCCC(c1ccccc1)c1ccccc1)N1CCN(C/C=C/c2cccc3c2OCO3)CC1`, the pIC50 in [1] was 6.72.

As to `c1ccc(C(CCN2CCN(C(c3ccccc3)c3ccccc3)CC2)c2ccccc2)cc1`, the pIC50 in data set [1] was 5.30.

`COc1ccc(/C=C/C(=O)N2CCN(C(=O)CCCCC(c3ccccc3)c3ccccc3)CC2)cc1`: the pIC50 was 6.60 in [2] (HEK293) and 7.05 in data set [1]. Moreover, the Ratio IC50 in data set [3] is 2.8.

In the case of `O=C(CCC(c1ccccc1)c1ccccc1)N1CCN(C(c2ccccc2)c2ccccc2)CC1`, the pIC50 in data set [1] was 4.64.

As for `c1ccc(C(CN2CCN(C(c3ccccc3)c3ccccc3)CC2)c2ccccc2)cc1`, the negative logarithm of the IC50 (pIC50) in data set [1] is less than 4.30.

Take `O=C(CCCCC(c1ccccc1)c1ccccc1)N1CCN(C(c2ccccc2)c2ccccc2)CC1`: the pIC50 in data set [1] is 4.30.

As to `Fc1ccc(C(c2ccc(F)cc2)N2CCN(C/C=C/c3ccccc3)CC2)cc1` [FLUNARIZINE], the results for the pIC50 in data set [2] (HEK293) and in [1] were 6.51 and 7.10, respectively. The Ratio IC50 in data set [3] stood at 3.9.

With `COc1cc(C(=O)N2CCN(CCCCCC(c3ccc(F)cc3)c3ccc(F)cc3)CC2)cc(OC)c1OC`, the results for the AUC(0-t) at 8 h in data set [5] and in [6] were 753 ng·h/mL and 725 ng·h/mL, respectively. The values for the pIC50 in data set [2] (HEK293) and in data set [1] were 5.55 and 6.96, respectively. Moreover, the half-life in [7] is 5 h; in [21], 4.5 h. The Cmax in [8] was 462 ng/mL; in data set [10], 173 ng/mL. Also, the AUC(0-inf) in data set [9] was 975 ng·h/mL; in [18], 1020 ng·h/mL. In addition, the result in data set [11] was Active. For the same compound, the Vd in data set [14] came to 11.7 L/kg. In addition, the CL/F in [16] was determined as 170 mL/min/kg. Further, the bioavailability in data set [20] was 21%.
